# Results reported in PubChem BioAssay.
# Activity calls are given as the source filed them.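 How the source made its calls, unless noted: active means viability loss from added drug above about 55%, and viability with drug at most 40%, in both replicates (limit read from the data, passing the limit was not always enough); inconclusive means both conditions met in only one replicate; inactive means neither replicate meets both conditions.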
# Key:
# [1] = HUVEC growth inhibition – cell-based, human, primary screen (AID 575;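 active means viability at or below 30% in both replicate assays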;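 further: 100% = median of untreated cell wells with 0.1% DMSO on each plate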); details: HUVEC proliferation, CellTiter-Glo luminescence, 72 h; at 10 µM; stronger effect = lower value
# Outline: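 Test system: primary human umbilical vein endothelial cells. Quantity: 1250 cells/well. Compound: single 10 µM dose, 0.1% DMSO, from 5x medium stock. Timing: 72 h treatment at 37 °C. Detection: ATP-based CellTiter-Glo luminescent read. Benchmarks: vehicle and MePR control wells. Format: 384-well plates coated with collagen.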
# [2] = growth inhibitors of H69AR lung tumor, primary screen, human, duplicate replicates (AID 580;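 active means viability at or under a set limit in both replicates, limit being median viability minus 3 SD, cut at about 48% in these data, passing the limit was not always enough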;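 further: 100% = mean luminescence of untreated wells and 0% = no signal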); details: H69AR lung tumor cells viability, ATP luminescence, 72 h; at 10 µM; stronger effect = lower value
# [3] = reversal of MRP1-mediated doxorubicin resistance, pilot screen, H69AR cells, doxorubicin co-treatment (AID 601); details: CellTiter-Glo, 72 h, at 10 µM; for differential viability (reversal): stronger effect = higher value
# [4] = 384-well plate pilot, post-Golgi transport modulator project, inhibition of yeast transport mutant growth (AID 636; in the data active means inhibition above about 31%); details: absorbance 615 nm, about 18 h, stronger effect = higher value
# [5] = growth suppression of yeast trafficking mutant, preliminary HTS, modulators of trafficking downstream of Golgi apparatus project, 1536-format plate, OD 615 nm (AID 637; in the data active means inhibition above about 30%); details: yeast transport mutant growth, absorbance 615 nm, 18 h; stronger effect = higher value
# [6] = H69AR cells + 2 uM doxorubicin, measured here: viability with 2 uM doxorubicin, stronger effect = lower value
# [7] = H69AR cells, compound alone cytotoxicity
Compound,viability [1],viability [2],differential viability (reversal) ([3]; H69AR cells + 2 uM doxorubicin),"viability [3, 6] [%]","viability [3, 7] [%]",inhibition [4],inhibition [5]
CCn1cc(/C=C(/C#N)S(=O)(=O)c2ccccc2)cn1,110% (inactive),95.3% (inactive),9.54% (inactive),85.8,95.3,-7.24% (inactive),-4.6% (inactive)
COCCn1cc(C(=O)NCCCN2CCC(C)CC2)c2c3ccccc3n(C)c2c1=O,90.7% (inactive),88.8% (inactive),2.62% (inactive),86.2,88.8,-5.97% (inactive),1.11% (inactive)
c1ccc(CCc2nn3c(Cn4cnc5ccccc54)nnc3s2)cc1,75.8% (inactive),81.8% (inactive),-3.56% (inactive),85.4,81.8,-1.18% (inactive),11.4% (inactive)
Cc1ccc(-n2c(-c3ccncc3)nnc2-c2cccs2)cc1,95.2% (inactive),79.9% (inactive),39.3% (inactive),40.6,79.9,-6.53% (inactive),9.37% (inactive)
CCCn1c(SCC(=O)Nc2ccccc2C(=O)OCC)nc2c1c(=O)n(C)c(=O)n2C,102% (inactive),95.7% (inactive),2.55% (inactive),93.1,95.7,-8% (inactive),-3.02% (inactive)
CC(C)Cn1cc(C(=O)NCC2CCCO2)c2c3ccccc3n(C)c2c1=O (stereo not drawn),104% (inactive),89.5% (inactive),1.72% (inactive),87.8,89.5,-2.08% (inactive),1.59% (inactive)
CCC(=O)N1CCc2cc(Br)cc(S(=O)(=O)C3(C(=O)OC)CC3)c21,102% (inactive),90.8% (inactive),8.17% (inactive),82.6,90.8,-1.82% (inactive),0.79% (inactive)
CCOC(=O)c1cc(-c2ccc(N)cc2)sc1N,92.5% (inactive),93.4% (inactive),8.46% (inactive),84.9,93.4,-5.07% (inactive),-0.95% (inactive)
C1=CC2CC1CC2CN1CCN(c2ccccc2)CC1 (stereo not drawn),97.7% (inactive),91.8% (inactive),-2.94% (inactive),94.8,91.8,1.45% (inactive),-1.27% (inactive)
CCCCOc1ccc(C(=O)Nc2ccc(N3CCN(C(=O)C(C)C)CC3)cc2)cc1,79.3% (inactive),75% (inactive),-6.69% (inactive),81.7,75,-3.55% (inactive),2.22% (inactive)
Fc1c(F)c(F)c(CSc2nc3ccccc3[nH]2)c(F)c1F,105% (inactive),95.8% (inactive),11.8% (inactive),84,95.8,0.65% (inactive),3.02% (inactive)
CC(C)(C)NC(=O)CN(C(=O)CS(=O)CC(=O)Nc1ccc(F)cc1)c1ccc(Cl)cc1 (stereo not drawn),95.2% (inactive),98.9% (inactive),10.3% (inactive),88.6,98.9,-4.53% (inactive),21.9% (inactive)
O=C1NC(c2ccccc2)(C(F)(F)F)SC2=NCCCN12 (stereo not drawn),102% (inactive),97.2% (inactive),7.68% (inactive),89.6,97.2,3.82% (inactive),-6.98% (inactive)
COc1ccc(N2CCN(c3oc(COc4ccccc4)nc3C#N)CC2)cc1,84.1% (inactive),101% (inactive),-2.02% (inactive),103,101,-5.19% (inactive),0.95% (inactive)
CC(C)Cc1nnc(NC(=O)CCC(=O)N2CCOCC2)s1,91.5% (inactive),96.2% (inactive),0.305% (inactive),95.9,96.2,-4.8% (inactive),0.63% (inactive)
CCOc1ccccc1N(CC(=O)N1CCOCC1)S(=O)(=O)c1ccccc1,108% (inactive),99% (inactive),1.18% (inactive),97.8,99,2.8% (inactive),-4.76% (inactive)
O=C1CC(c2ccccc2)CC(O)=C1C=NCCCN1CCOCC1 (stereo not drawn),100% (inactive),100% (inactive),5.34% (inactive),95,100,-1.05% (inactive),-3.49% (inactive)
CCS(=O)(=O)N1CCCC(C(=O)NCCc2ccc(OC)c(OC)c2)C1 (stereo not drawn),101% (inactive),104% (inactive),9.14% (inactive),94.5,104,1.07% (inactive),-0.95% (inactive)
CCOCCCNC(=O)C1CCCN(S(=O)(=O)CC)C1 (stereo not drawn),115% (inactive),94.5% (inactive),-3.11% (inactive),97.6,94.5,-6.53% (inactive),2.06% (inactive)
